Reference: ChEMBL document CHEMBL4152367, “Discovery of a Potent Thiazolidine Free Fatty Acid Receptor 2 Agonist with Favorable Pharmacokinetic Properties” (J Med Chem, 2018)
≈ marks a conversion by molar mass, not a printed value. Calls of active or inactive are those of the source. The calls are words filed in the database; no cut-off is given here.

Tests used:
[1] = Chemical stability of the compound in FaSSIF after 2 hrs; format: physicochemical; details: read-out: Stability
How it was run: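 Simulated-fluid stability: 50 µM compound in FaSSIF or FaSSGF (from 10 mM DMSO stock), shaken at 37 °C for 0 and 120 min. Quenched with acetonitrile containing 0.5% HCOOH, centrifuged, supernatant by HPLC. Stability from peak area relative to the 0 min sample; duplicates, mean reported.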

[2] = target: T1, Peroxisome proliferator-activated receptor gamma (Homo sapiens) (UniProt P37231); experiment: Antagonist activity at human PPARgamma expressed in Escherichia coli assessed as inhibition of rosiglitazone-induced calcium flux at 10 uM by fluorimetry
T1 sequence (whole entry): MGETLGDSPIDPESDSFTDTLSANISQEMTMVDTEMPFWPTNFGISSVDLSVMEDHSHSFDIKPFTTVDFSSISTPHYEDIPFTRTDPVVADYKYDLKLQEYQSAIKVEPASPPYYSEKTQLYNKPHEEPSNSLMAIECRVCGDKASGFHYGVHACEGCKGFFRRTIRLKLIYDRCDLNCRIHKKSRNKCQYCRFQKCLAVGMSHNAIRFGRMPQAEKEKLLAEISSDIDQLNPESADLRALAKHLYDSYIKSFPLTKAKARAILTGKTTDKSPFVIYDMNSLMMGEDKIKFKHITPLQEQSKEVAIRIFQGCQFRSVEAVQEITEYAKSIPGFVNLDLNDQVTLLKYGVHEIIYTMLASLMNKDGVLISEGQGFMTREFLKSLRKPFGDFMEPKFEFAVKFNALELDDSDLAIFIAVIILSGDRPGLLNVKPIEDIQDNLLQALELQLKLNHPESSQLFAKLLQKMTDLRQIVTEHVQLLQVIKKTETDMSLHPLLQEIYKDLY

[3] = target: T2, Peroxisome proliferator-activated receptor alpha (Homo sapiens) (UniProt Q07869); experiment: Antagonist activity at human PPARalpha expressed in Escherichia coli assessed as inhibition of […]-induced calcium flux at 10 uM by alpha screen assay
T2 sequence (whole entry): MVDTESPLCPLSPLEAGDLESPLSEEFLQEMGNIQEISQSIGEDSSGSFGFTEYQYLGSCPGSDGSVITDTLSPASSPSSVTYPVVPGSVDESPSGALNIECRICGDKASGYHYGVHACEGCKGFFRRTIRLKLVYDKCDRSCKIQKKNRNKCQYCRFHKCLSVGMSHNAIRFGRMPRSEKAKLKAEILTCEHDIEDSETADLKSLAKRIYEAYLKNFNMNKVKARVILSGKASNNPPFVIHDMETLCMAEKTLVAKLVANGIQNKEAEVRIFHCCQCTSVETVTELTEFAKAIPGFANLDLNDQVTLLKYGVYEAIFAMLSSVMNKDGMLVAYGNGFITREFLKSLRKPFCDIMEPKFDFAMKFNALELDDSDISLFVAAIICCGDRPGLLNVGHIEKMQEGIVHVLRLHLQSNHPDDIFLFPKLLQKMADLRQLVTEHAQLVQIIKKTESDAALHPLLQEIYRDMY

[4] = Volume of distribution in Balb/c mouse at 5 mg/kg, iv by HPLC-MS/MS analysis; format: ADME, organism-based; details: in vivo
How it was run: (§1)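 Balb/c mice dosed at 5 mg/kg iv or 10 mg/kg po. Plasma concentrations over time used to derive t1/2, AUC0–∞, Vd and total clearance (iv), and tmax, Cmax, AUC0–∞ and oral bioavailability (po).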

[5] = AUC (0 to infinity) in Balb/c mouse at 5 mg/kg, iv by HPLC-MS/MS analysis; format: ADME, organism-based; parameters: dose 5 mg/kg, time infinity, route intravenous; details: in vivo; how it was run: as §1
[6] = Aqueous solubility of the compound in PBS buffer at pH 7.4 after 24 hrs by HPLC analysis; format: physicochemical
[7] = target: Free fatty acid receptor 1 (Homo sapiens) (UniProt O14842); experiment: Antagonist activity at human FFA1 receptor expressed in HEK293 cells assessed as inhibition of linoleic acid-induced calcium flux at 10 uM by fluorimetry; format: functional, cell-based
Sequence of Free fatty acid receptor 1 (Homo sapiens) (O14842 whole entry): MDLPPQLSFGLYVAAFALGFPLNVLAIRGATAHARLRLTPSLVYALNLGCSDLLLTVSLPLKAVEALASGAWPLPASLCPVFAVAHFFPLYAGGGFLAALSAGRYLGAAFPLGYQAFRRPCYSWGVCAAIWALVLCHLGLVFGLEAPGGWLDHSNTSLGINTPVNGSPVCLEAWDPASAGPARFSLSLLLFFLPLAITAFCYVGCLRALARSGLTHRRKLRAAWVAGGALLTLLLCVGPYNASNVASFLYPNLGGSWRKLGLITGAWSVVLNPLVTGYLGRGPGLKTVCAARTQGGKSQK

[8] = target: T3, Peroxisome proliferator-activated receptor delta (Homo sapiens) (UniProt Q03181); experiment: Agonist activity at human PPARdelta expressed in Escherichia coli assessed as induction of calcium flux at 10 uM by fluorimetry
T3 sequence (whole entry): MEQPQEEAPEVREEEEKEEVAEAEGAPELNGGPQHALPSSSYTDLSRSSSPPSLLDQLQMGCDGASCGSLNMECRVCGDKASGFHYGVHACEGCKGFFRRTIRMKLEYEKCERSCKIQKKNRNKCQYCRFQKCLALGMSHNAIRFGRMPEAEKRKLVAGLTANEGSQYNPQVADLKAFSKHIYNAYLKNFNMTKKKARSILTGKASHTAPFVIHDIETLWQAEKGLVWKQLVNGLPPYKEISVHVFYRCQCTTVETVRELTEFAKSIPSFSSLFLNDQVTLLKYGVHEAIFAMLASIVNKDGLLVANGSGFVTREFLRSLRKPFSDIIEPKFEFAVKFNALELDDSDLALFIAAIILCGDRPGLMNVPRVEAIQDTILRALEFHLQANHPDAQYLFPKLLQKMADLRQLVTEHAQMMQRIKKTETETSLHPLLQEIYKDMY

[9] = Total clearance in Balb/c mouse at 5 mg/kg, iv by HPLC-MS/MS analysis; format: ADME, organism-based; details: in vivo; how it was run: as §1
[10] = target: T4, Free fatty acid receptor 4 (Homo sapiens) (UniProt Q5NUL3); experiment: Agonist activity at human FFA4 receptor expressed in HEK293 cells assessed as induction of calcium flux at 10 uM by fluorimetry; format: functional, cell-based
T4 sequence (whole entry): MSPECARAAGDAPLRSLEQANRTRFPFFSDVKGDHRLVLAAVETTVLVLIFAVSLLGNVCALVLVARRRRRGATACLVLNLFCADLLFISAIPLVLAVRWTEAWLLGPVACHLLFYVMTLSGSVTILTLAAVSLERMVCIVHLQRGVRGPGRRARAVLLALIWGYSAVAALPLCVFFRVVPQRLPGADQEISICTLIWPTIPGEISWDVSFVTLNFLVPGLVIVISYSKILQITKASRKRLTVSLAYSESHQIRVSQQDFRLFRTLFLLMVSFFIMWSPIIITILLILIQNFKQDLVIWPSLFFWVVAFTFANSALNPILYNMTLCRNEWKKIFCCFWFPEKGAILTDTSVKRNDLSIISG

[11] = Half life in Balb/c mouse at 5 mg/kg, iv by HPLC-MS/MS analysis; format: ADME, organism-based; details: in vivo; how it was run: as §1
[12] = target: T2, Peroxisome proliferator-activated receptor alpha (Homo sapiens); experiment: Agonist activity at human PPARalpha expressed in Escherichia coli assessed as induction of calcium flux at 10 uM by fluorimetry
[13] = Cmax in Balb/c mouse at 10 mg/kg, po by HPLC-MS/MS analysis; format: ADME, organism-based; parameters: dose 10 mg/kg, route oral; details: in vivo; how it was run: as §1

remaining at 2 h [1]: 95% | inhibition [2]: inactive | inhibition [3]: inactive | Vd [4]: 4.05 L/kg | AUC(0-inf) [5]: 4100 ng·h/mL | solubility at 24 h [6]: 182 µM (≈ 80.6 µg/mL) | inhibition [7]: inactive | Activity [8]: inactive | clearance [9]: 20.3 mL/min/kg | Activity [10]: inactive | half-life [11]: 2.3 h | Activity [12]: inactive | Cmax [13]: 2880 ng/mL
SMILES: Cc1noc(C)c1-c1ccc(C(=O)N2[C@@H](c3ccccc3Cl)SC[C@H]2C(=O)O)cc1
